Data set [1] in a line: Half life for the nitro group loss in xanthine oxidase enzyme assay in 5 %DMF at 0.1 mM; No rection seen. In kind it is ADME. As to conditions: 100 µM; call rule not given here.
The target of data set [2] is Xanthine dehydrogenase/oxidase (Bos taurus, UniProt P80457). Put plainly: Reaction rate was evaluated for the compound with hypoxanthine as reducing substrate in 5% DMF expressed as nM/min/unit XOD.
In data set [3] the test system is xanthine oxidase. Put plainly: (§1) Half life for the nitro group loss in xanthine oxidase enzyme assay in 5%DMF at 0.1 mM.
Data set [4] in a line: Half life for the nitro group loss in xanthime oxidase enzyme assay in 5%DMF with no hypoxanthine control at 0.1 mM; No reaction seen. The format is ADME. Particulars: 100 µM.
Data set [5] is described as follows: Half life for the nitro group loss in xanthime oxidase enzyme assay in 5%DMF with no enzyme control at 0.1 mM; No reaction seen. The format is ADME. As to conditions: 100 µM.
Data set [6] is described as follows: as §1. As to conditions: 100 µM. In kind it is ADME. In a few lines:
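Nitro compound at 100 µM with 4 mM hypoxanthine and 0.2 units/mL cow milk xanthine oxidase, in 0.1 M phosphate/EDTA pH 7.4 containing 5% DMF. Solutions were argon-deoxygenated before the enzyme was injected by gas-tight syringe. Loss of the 326 nm nitroimidazole absorbance was followed by UV/vis, and the half-life derived from the time course.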

Data set [7] has as its system xanthine oxidase. Put plainly: Half life for the nitro group loss in xanthine oxidase enzyme assay in 0.2%DMF at 0.1 mM. The format is ADME. In a few lines:
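Anaerobic assay in argon-purged, septum-sealed cuvette: 100 µM nitro compound, 4 mM hypoxanthine, 0.2 units/mL bovine milk xanthine oxidase, 0.1 M phosphate/EDTA pH 7.4, 0.2% DMF final. Nitro absorbance at 326 nm read every 5 min and converted to concentration. Half-life taken from plots of log[% remaining] vs time.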

The term half-life denotes how long it takes for the measured level to halve. Lower therefore signals fast loss.

Bounds are passed on as bounds.

Chain of Xanthine dehydrogenase/oxidase (P80457 whole entry): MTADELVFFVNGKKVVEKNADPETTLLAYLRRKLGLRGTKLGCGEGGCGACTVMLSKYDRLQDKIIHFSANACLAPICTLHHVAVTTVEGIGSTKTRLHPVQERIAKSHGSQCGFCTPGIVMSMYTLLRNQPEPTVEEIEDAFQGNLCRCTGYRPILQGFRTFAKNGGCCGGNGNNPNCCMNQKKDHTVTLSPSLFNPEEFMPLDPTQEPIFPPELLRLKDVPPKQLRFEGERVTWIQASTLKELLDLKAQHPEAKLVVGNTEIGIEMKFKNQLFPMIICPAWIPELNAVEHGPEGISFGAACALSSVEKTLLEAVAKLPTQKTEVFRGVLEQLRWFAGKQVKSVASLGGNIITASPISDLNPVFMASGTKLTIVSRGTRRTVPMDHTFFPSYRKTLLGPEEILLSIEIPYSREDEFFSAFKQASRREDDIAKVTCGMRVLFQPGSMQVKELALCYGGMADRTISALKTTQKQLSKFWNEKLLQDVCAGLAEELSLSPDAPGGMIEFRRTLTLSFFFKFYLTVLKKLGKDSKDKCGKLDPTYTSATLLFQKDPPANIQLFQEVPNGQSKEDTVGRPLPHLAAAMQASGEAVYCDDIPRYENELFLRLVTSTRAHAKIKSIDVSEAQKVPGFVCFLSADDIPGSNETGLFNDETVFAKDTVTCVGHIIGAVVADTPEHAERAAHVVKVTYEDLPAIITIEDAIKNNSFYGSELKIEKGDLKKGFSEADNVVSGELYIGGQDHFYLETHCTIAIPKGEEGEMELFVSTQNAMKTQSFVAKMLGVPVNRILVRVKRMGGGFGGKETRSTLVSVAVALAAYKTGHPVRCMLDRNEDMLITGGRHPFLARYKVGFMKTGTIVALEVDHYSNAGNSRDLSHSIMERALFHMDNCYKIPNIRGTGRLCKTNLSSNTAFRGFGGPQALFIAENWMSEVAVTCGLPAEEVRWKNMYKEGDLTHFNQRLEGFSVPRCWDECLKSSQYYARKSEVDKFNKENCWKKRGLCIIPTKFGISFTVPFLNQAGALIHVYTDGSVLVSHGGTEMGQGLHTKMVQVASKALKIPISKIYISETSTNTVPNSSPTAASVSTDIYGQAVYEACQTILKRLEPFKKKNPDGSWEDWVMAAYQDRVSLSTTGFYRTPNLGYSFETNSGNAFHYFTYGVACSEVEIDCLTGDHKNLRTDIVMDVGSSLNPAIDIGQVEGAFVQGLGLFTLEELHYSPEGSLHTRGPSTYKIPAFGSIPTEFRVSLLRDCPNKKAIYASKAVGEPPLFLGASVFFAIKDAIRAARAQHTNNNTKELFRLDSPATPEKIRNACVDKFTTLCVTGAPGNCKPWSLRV

On to TCO(PNAO), for which the T1/2 result in data set [1] is on record as “Not Active”.
As to `COCC(O)Cn1ccnc1[N+](=O)[O-]` (stereo not drawn) [MISONIDAZOLE], the Rate in data set [2] is on record as 3.7 nM min-1 (unit XOD)-1. For the same compound, the half-life at 100 µM in data set [3] worked out at 1 h.
Take TcO(PnA.O-1-(2-nitroimidazole)): in data set [2], the Rate was 1.5 nM min-1 (unit XOD)-1. Also, the T1/2 result was “Not Active” in data set [4], “Not Active” in data set [5] and 2 h in data set [6].
Compound `Cc1ncc([N+](=O)[O-])n1CCO` [METRONIDAZOLE] yielded a half-life at 100 µM in data set [7] greater than 20 h.

These data come from ChEMBL document CHEMBL1127501, “TcO(PnA.O-1-(2-nitroimidazole)) [BMS-181321], a new technetium-containing nitroimidazole complex for imaging hypoxia: synthesis, characterization, and xanthine oxidase-catalyzed reduction” (J Med Chem, 1994).
